Experimental data of several laboratories.
Target: cGMP-dependent protein kinase 2 (PRKG2, Homo sapiens, UniProt Q13237)
One construct used (Q13237 1-762): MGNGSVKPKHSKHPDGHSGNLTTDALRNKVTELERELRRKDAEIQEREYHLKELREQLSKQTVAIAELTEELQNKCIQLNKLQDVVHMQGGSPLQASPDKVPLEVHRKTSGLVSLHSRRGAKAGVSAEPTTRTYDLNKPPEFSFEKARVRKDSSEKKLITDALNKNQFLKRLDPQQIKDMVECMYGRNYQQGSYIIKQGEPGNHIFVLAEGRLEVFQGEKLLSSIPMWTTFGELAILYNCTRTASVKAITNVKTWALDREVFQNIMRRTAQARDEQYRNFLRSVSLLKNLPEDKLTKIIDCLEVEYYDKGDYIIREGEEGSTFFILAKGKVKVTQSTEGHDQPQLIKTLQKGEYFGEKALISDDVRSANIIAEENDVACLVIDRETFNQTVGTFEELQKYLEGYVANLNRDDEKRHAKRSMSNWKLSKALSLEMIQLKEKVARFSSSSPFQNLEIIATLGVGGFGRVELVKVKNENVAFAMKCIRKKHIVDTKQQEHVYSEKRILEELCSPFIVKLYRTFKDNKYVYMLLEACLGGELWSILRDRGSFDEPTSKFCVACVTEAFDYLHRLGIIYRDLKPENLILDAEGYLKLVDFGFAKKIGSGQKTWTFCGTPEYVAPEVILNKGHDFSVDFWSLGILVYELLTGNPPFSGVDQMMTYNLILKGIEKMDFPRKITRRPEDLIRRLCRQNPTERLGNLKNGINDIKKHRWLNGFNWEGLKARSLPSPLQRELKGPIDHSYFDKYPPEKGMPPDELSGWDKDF

Structure (SMILES)	test	conditions	remaining binding [%]
C[C@@H](c1ccc(-n2cnc3c(N)ncnc32)cc1)N1CCc2nn(C)c(Cc3ccccc3)c2C1=O	binding, competition with immobilised ligand	0.1 µM	73
CC1CCCN1c1nccc(-c2cnn3ncccc23)n1 (stereo not shown)	binding	1 µM	97
CO[C@@H](C)c1c(Nc2ccc([C@H](N(C)C(=O)C3CCS(=O)(=O)CC3)C(F)(F)F)cc2)cnc2cc(Cl)nn12	cell-free assay, competition with immobilised ligand	1 µM	100
CCN1CCN(Cc2ccc(C(=O)Nc3ccc(C)c(Oc4ccc5c(c4)CC(=O)N5)c3)cc2C(F)(F)F)CC1	binding, competition with immobilised ligand	1 µM	100
O=C1NC(c2ccccn2)Sc2ccccc21 (stereo not shown)	cell-free assay, competition with immobilised ligand	1 µM	90
O=C(c1ccc(Nc2ncc(Cl)c(-c3cc4ccccc4s3)n2)cc1)N1CCC(N2CCCC2)CC1	binding, competition with immobilised ligand	1 µM	13
CNC(=O)[C@@H]1CC[C@@H](n2c(-c3ccc4cnccc4c3)nc3ccc(C(=O)NCc4cccc(C(N)=O)c4)cc32)C1	binding, competition with immobilised ligand	1 µM	100
N[C@H]1CCN(c2nccc(-c3cnn4ncccc34)n2)C1	binding	1 µM	91
O=C(NCCCN1CCOCC1)c1ccc(Nc2ncc(Cl)c(-c3ccc(Cl)s3)n2)cc1	binding, competition with immobilised ligand	1 µM	54
O=C(NCC1CCOCC1)c1n[nH]cc1NC(=O)c1c(F)cccc1F	binding, competition with immobilised ligand	1 µM	88
C=CC(=O)N1CCC(C(=O)NCC(=O)N2CCN(c3nc(-c4cnc(N)nc4C(F)F)nc(N4CCOCC4)n3)CC2)CC1	binding, competition with immobilised ligand	1 µM	69
c1cncc(-c2cccc(Nc3nccc(NC4CCCCC4)n3)c2)c1	binding, competition with immobilised ligand	10 µM	74
CN(c1nccc(-c2cnn3ncccc23)n1)C1CC1	binding	1 µM	100
O=C(c1ccc(Nc2nccc(-c3cc4ccccc4s3)n2)cc1)N1CCC(N2CCCC2)CC1	binding, competition with immobilised ligand	1 µM	33
C[C@@H]1CCN(c2nccc(-c3cnn4ncccc34)n2)C1	binding	1 µM	81
Nc1cnc(N2CCc3cc(S(=O)(=O)Nc4c(F)cc(Cl)cc4F)cc(N4CCCC4=O)c32)nc1	cell-free assay, competition with immobilised ligand	1 µM	84
CN(C)c1nccc(-c2cnn3ncccc23)n1	binding	1 µM	100
NS(=O)(=O)c1cc(NC(=O)C2(c3ccccc3Cl)CC2)ccc1Oc1cccc(Cl)c1	cell-free assay, competition with immobilised ligand	1 µM	100
c1cnn2ncc(-c3ccnc(N4CCC45COC5)n3)c2c1	binding	1 µM	82
C[C@H](c1ccc(F)cc1)N(Cc1cccc(C(=O)O)c1)C(=O)c1cnc2ccccc2c1	cell-free assay, competition with immobilised ligand	1 µM	100
CN(C)c1nccc(-c2cnc3ncccn23)n1	binding	1 µM	69
O=C1CCc2cc(Nc3cc(OC4CCOCC4)c([N+](=O)[O-])cc3Cl)ccc2N1	cell-free assay, competition with immobilised ligand	1 µM	85
